Measurements collected from several papers.
Protocols differ between the studies behind these lines.
Target: Serine/threonine-protein kinase pim-3 (PIM3, Homo sapiens, UniProt Q86V86)

`C[C@H]1CC[C@H](n2c3cnccc3c3cnc(Nc4ccc5c(n4)CCN(C(=O)CO)C5)nc32)CC1` gave a remaining signal of 31% (cell-free assay; 1 µM).
The inhibition of `C=CC(=O)N1CCC[C@@H](n2nc(-c3ccc(Oc4ccccc4)cc3)c3c(N)ncnc32)C1` is reported as 0% (enzyme activity, inhibitor; 1 µM).
`C#Cc1cnc(Nc2ccnc(CO)c2)nc1Nc1ccccc1S(C)(=O)=NC#N` (stereo not shown) has a remaining signal of 80% (cell-free assay; 1 µM).
`COc1ccc2oc(-c3ccc4nc(N)oc4c3)c/c(=N\c3ccccc3NC(=O)CCN)c2c1` gave a remaining binding of 110% (binding; 1 µM).
With `COc1ccc2[nH]c3c4[nH]c5ccc(OC)cc5c4c4c(c3c2c1)C(=O)NC4=O` the remaining binding was 2.6% (binding; 1 µM).
With `C1=C/COCc2cc(ccc2OCCN2CCCC2)Nc2nccc(n2)-c2cccc(c2)COC/1` the remaining binding was 97% (binding; 0.1 µM).
The inhibition of `C=CC(=O)N1CCC([C@@H]2CCNc3c(C(N)=O)c(-c4ccc(Oc5ccccc5)cc4)nn32)CC1` is reported as 2% (enzyme activity, inhibitor; 1 µM).
The remaining binding of `N#Cc1ccc(NC(=O)Nc2ccccc2)cc1` is reported as 74% (cell-free assay, competition with immobilised ligand; 25 µM).
With `CC(C)S(=O)(=O)c1ccc2nccc(Nc3ccc4sc(C5CCCC5)nc4c3)c2c1` the activity vs control was 104% (enzyme activity, inhibitor; 1 µM).
`CCCCC(=O)Nc1ccc(-c2ccc3ncn(CCC)c(=O)c3c2)cn1` gave a remaining binding of 93% (binding, competition with immobilised ligand; 0.5 µM).
